From ChEMBL document CHEMBL1165942, “Synthesis and anti-inflammatory activity of new arylidene-thiazolidine-2,4-diones as PPARgamma ligands” (Bioorg Med Chem, 2010)

Columns and labels:
[1] = target: T1, Peroxisome proliferator-activated receptor gamma (Homo sapiens, UniProt P37231); assay: Displacement of [3H]rosiglitazone from human PPARgamma ligand binding domain expressed in Escherichia coli BL21 after 12 hrs by liquid scintillation counting
T1 sequence (P37231 whole entry): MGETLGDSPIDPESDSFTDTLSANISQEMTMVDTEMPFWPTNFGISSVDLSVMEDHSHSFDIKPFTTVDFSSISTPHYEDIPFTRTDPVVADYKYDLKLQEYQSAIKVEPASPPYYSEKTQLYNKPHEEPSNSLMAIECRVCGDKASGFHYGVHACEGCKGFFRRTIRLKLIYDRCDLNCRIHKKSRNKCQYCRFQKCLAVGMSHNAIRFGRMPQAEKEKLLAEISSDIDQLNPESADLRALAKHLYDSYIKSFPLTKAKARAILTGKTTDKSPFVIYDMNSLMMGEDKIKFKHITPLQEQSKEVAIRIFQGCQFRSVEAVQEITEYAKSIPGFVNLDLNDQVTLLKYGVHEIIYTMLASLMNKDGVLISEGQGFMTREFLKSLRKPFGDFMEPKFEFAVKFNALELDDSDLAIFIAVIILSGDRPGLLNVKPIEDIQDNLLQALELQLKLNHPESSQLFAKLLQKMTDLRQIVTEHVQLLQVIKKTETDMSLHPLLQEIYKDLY
Summary of the method: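 His-tagged hPPARγ LBD purified on Co2+ affinity resin, preincubated 12 h at 4 °C with 40 nM [3H]rosiglitazone (50 Ci/mmol) in 10 mM Tris pH 8.0, 50 mM KCl, 10 mM DTT. Unlabeled ligand or DMSO vehicle added, then a further 12 h at 4 °C. Bound and free label separated on Sephadex G-25 and counted by scintillation. Results as % bound vs vehicle; Ki from concentration-dependent displacement.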

Mus musculus = assay: Antiinflammatory activity against carrageenan-induced air pouch inflammation in po dosed mouse assessed as inhibition of leukocyte infiltration administered 1 hr before carrageenan challenge measured after 6 hrs by hemocytometry relative to untreated control

O=C1S/C(=C\c2ccc(-c3ccccc3)cc2)C(=O)N1Cc1cccc(Cl)c1
Ki [1]: 43.6 µM | inhibition (INH) (Mus musculus): 67%

COc1ccc(/C=C2\SC(=O)N(Cc3cccc(Cl)c3)C2=O)cc1Br
inhibition (INH) (Mus musculus): 51.5%

O=C1S/C(=C\c2ccc3c(c2)Cc2ccccc2-3)C(=O)N1Cc1cccc(Cl)c1
inhibition (INH) (Mus musculus): 65.2%

CS(=O)(=O)c1ccc(/C=C2\SC(=O)N(Cc3ccccc3Br)C2=O)cc1
Ki [1]: 7.3 µM | inhibition (INH) (Mus musculus): 73.3%

COc1ccc(Br)cc1/C=C1\SC(=O)N(Cc2cccc(Cl)c2)C1=O
inhibition (INH) (Mus musculus): 47.4%

O=C1S/C(=C\c2ccc(Cl)cc2Cl)C(=O)N1Cc1c(F)cccc1Cl
Ki [1]: 4 µM | inhibition (INH) (Mus musculus): 41.6%

COc1ccc(/C=C2\SC(=O)N(Cc3cccc(Cl)c3)C2=O)cc1
inhibition (INH) (Mus musculus): 42%

CN(CCOc1ccc(CC2SC(=O)NC2=O)cc1)c1ccccn1 (stereo not drawn) [ROSIGLITAZONE]
inhibition (INH) (Mus musculus): 72%

CS(=O)(=O)c1ccc(/C=C2\SC(=O)N(Cc3cccc(Cl)c3)C2=O)cc1
Ki [1]: 43 µM | inhibition (INH) (Mus musculus): 63.9%
